From the M2OR odorant receptor database

Tests used:
Conditions in all cases: stereoisomer not certain
OR51F2 (Homo sapiens) = OR51F2 (Homo sapiens) (UniProt Q8NH61)
Outline: (§1)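 Each receptor–molecule pair is labelled responsive or non-responsive (inactive) according to whether the original authors judged the measured signal statistically different from baseline. The data were taken from the main text and supplementary material of published papers and checked for typos and inconsistencies. Assay methods differed by source, with transient luciferase assays in mammalian cell lines being common.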

OR51G1 (Homo sapiens) = OR51G1 (Homo sapiens) (UniProt Q8NGK1)
Outline: as §1

OR51G2 (Homo sapiens) = OR51G2 (Homo sapiens) (UniProt Q8NGK0)
Outline: as §1

OR51I1 (Homo sapiens) = OR51I1 (Homo sapiens) (UniProt Q9H343)
Outline: as §1

OR51I2 (Homo sapiens) = OR51I2 (Homo sapiens) (UniProt Q9H344)
Outline: as §1

OR51J1 (Homo sapiens) = OR51J1 (Homo sapiens) (UniProt Q9H342)
Outline: as §1

OR51L1 (Homo sapiens) = biological target: T1, OR51L1 (Homo sapiens) (UniProt Q8NGJ5)
T1 sequence (whole entry): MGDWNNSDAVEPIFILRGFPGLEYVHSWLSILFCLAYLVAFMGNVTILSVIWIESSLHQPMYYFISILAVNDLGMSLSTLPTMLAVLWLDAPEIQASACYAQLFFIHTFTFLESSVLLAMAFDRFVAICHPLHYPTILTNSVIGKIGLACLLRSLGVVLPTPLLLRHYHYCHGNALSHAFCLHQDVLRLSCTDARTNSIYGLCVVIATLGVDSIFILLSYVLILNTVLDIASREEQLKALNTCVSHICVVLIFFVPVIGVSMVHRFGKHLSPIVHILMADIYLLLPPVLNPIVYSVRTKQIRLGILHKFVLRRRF
Outline: as §1

OR51M1 (Homo sapiens) = OR51M1 (Homo sapiens) (UniProt Q9H341)
Outline: as §1

OR51Q1 (Homo sapiens) = OR51Q1 (Homo sapiens) (UniProt Q8NH59)
Outline: as §1

OR51S1 (Homo sapiens) = OR51S1 (Homo sapiens) (UniProt Q8NGJ8)
Outline: as §1

OR51V1 (Homo sapiens) = OR51V1 (Homo sapiens) (UniProt Q9H2C8)
Outline: as §1

OR52A1 (Homo sapiens) = OR52A1 (Homo sapiens) (UniProt Q9UKL2)
Outline: as §1

OR52A5 (Homo sapiens) = OR52A5 (Homo sapiens) (UniProt Q9H2C5)
Outline: as §1

OR52B2 (Homo sapiens) = OR52B2 (Homo sapiens) (UniProt Q96RD2)
Outline: as §1

OR52B4 (Homo sapiens) = OR52B4 (Homo sapiens) (UniProt Q8NGK2)
Outline: as §1

OR52B6 (Homo sapiens) = OR52B6 (Homo sapiens) (UniProt Q8NGF0)
Outline: as §1

OR51F1 (Homo sapiens) = OR51F1 (Homo sapiens) (UniProt A6NGY5)
Outline: as §1

OR51H1 (Homo sapiens) = OR51H1 (Homo sapiens) (UniProt Q8NH63)
Outline: as §1

OR51T1 (Homo sapiens) = OR51T1 (Homo sapiens) (UniProt Q8NGJ9)
Outline: as §1

OR52A4P (Homo sapiens) = OR52A4P (Homo sapiens) (UniProt A6NMU1)
Outline: as §1

Measured: odorant receptor agonist call

Chain of OR51S1 (Homo sapiens) (Q8NGJ8 whole entry): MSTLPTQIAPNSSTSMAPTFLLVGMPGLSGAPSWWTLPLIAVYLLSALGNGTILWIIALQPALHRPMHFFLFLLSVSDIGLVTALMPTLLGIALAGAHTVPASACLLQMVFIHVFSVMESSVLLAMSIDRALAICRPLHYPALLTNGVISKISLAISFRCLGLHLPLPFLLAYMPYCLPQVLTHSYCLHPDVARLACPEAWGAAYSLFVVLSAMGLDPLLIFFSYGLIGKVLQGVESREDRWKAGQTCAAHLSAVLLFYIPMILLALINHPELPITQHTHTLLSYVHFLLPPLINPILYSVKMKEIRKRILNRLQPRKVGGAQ
Chain of OR51M1 (Homo sapiens) (Q9H341 whole entry): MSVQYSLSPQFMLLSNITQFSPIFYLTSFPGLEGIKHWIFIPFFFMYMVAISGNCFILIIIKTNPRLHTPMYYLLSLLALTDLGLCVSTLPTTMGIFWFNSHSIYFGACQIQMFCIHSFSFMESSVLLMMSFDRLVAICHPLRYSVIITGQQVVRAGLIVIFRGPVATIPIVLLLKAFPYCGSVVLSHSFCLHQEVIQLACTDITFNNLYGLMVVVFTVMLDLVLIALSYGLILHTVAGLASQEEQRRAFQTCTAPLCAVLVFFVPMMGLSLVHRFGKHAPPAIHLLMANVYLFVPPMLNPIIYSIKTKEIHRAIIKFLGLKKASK
Chain of OR52B2 (Homo sapiens) (Q96RD2 whole entry): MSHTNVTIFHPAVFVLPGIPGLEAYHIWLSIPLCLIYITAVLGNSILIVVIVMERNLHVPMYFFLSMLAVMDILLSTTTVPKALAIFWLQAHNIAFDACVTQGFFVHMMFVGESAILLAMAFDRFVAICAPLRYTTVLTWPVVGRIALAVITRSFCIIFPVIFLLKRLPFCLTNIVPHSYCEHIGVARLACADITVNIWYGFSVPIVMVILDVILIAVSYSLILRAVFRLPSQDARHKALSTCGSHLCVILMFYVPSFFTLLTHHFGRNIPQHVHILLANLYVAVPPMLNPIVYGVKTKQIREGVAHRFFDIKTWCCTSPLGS
Chain of OR51G1 (Homo sapiens) (Q8NGK1 whole entry): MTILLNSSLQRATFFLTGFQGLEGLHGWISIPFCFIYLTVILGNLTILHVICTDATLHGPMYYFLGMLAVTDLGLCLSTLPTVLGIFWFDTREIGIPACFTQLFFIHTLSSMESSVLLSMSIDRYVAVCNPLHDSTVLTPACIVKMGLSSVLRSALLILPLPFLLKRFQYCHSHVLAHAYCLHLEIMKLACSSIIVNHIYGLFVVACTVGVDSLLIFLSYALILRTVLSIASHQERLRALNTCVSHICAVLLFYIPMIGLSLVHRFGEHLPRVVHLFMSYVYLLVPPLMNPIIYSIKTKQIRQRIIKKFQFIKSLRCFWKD
Chain of OR52B4 (Homo sapiens) (Q8NGK2 whole entry): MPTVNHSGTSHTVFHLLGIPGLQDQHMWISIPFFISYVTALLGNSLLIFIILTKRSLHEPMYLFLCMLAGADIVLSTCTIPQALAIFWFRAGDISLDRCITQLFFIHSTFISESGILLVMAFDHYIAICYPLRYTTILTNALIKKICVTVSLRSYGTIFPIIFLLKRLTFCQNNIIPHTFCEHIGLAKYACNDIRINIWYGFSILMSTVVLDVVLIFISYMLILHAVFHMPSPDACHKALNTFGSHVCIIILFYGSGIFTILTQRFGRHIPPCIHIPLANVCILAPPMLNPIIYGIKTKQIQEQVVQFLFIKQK
Chain of OR52A5 (Homo sapiens) (Q9H2C5 whole entry): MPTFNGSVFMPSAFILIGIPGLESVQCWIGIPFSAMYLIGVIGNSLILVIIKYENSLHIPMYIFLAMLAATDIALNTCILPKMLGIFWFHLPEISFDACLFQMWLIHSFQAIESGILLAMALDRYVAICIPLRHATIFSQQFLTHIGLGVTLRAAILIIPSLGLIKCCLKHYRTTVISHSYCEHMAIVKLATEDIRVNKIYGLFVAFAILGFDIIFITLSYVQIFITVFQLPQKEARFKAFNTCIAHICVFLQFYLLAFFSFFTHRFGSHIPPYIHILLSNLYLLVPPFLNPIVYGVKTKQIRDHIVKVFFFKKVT
Chain of OR51V1 (Homo sapiens) (Q9H2C8 whole entry): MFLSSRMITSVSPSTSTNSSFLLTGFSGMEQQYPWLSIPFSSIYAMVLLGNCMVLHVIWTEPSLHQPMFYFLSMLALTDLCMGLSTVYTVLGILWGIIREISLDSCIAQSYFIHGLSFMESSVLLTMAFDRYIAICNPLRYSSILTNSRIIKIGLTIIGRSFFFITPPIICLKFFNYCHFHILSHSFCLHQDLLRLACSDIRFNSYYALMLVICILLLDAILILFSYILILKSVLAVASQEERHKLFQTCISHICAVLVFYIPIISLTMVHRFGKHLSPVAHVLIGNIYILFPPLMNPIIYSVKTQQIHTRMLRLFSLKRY
Chain of OR52B6 (Homo sapiens) (Q8NGF0 whole entry): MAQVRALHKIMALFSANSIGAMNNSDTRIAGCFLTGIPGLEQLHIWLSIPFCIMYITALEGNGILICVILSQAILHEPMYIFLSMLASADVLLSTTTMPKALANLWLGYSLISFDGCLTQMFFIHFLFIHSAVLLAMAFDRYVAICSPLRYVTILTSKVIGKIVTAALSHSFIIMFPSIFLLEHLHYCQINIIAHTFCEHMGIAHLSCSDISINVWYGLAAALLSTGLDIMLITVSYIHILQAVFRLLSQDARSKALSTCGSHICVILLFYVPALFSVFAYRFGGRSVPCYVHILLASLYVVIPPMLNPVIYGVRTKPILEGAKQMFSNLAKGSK
Chain of OR51I2 (Homo sapiens) (Q9H344 whole entry): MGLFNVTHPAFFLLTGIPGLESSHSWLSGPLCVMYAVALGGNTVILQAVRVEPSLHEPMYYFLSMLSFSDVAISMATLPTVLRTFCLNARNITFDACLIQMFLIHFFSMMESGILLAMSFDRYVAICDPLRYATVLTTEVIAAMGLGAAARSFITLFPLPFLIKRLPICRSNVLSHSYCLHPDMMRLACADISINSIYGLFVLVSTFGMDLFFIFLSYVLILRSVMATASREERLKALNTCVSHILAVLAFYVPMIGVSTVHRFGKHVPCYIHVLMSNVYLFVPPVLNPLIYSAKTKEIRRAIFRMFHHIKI
Chain of OR51J1 (Homo sapiens) (Q9H342 whole entry): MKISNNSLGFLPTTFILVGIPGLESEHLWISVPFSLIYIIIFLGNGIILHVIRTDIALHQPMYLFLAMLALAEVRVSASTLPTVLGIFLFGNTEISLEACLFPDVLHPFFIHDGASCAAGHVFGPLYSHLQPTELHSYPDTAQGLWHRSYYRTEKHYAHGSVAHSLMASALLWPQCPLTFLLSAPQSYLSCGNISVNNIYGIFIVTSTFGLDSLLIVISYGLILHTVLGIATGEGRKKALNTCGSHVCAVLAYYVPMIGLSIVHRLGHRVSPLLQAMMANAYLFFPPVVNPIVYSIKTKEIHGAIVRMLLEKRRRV
Chain of OR51F2 (Homo sapiens) (Q8NH61 whole entry): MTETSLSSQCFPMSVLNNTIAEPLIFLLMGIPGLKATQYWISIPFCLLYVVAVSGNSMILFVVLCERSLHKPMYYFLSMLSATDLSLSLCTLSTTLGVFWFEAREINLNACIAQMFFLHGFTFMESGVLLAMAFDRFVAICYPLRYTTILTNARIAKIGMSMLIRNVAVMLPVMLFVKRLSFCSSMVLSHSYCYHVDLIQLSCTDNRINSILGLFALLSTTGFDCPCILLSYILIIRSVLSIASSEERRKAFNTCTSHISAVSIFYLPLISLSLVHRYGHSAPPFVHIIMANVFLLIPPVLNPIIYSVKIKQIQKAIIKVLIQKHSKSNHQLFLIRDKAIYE
Chain of OR51Q1 (Homo sapiens) (Q8NH59 whole entry): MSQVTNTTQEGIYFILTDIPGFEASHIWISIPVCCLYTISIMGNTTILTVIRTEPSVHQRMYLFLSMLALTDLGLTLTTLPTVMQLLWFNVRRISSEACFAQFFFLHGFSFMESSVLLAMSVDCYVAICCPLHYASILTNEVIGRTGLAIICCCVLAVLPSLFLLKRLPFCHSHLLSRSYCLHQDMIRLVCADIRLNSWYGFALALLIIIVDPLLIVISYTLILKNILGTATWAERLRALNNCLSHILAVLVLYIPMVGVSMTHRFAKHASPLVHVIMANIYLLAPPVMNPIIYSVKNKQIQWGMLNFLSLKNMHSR
Chain of OR51G2 (Homo sapiens) (Q8NGK0 whole entry): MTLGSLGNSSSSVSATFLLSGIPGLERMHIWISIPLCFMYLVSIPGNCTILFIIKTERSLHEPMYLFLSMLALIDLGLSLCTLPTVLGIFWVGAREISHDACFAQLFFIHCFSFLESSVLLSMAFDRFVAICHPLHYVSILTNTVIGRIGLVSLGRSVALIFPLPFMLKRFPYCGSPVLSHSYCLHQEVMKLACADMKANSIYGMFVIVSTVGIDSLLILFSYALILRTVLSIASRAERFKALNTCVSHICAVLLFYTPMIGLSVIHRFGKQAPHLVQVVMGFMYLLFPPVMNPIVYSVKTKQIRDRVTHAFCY
Chain of OR51I1 (Homo sapiens) (Q9H343 whole entry): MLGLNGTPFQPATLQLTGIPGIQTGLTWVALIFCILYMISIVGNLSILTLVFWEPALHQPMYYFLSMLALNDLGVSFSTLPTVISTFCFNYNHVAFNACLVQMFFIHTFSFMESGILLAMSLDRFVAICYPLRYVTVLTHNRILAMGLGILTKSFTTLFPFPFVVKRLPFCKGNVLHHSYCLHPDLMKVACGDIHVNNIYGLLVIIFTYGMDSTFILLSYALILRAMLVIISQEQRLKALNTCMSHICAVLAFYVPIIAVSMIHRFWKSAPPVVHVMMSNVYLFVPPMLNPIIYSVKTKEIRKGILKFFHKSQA
Chain of OR52A1 (Homo sapiens) (Q9UKL2 whole entry): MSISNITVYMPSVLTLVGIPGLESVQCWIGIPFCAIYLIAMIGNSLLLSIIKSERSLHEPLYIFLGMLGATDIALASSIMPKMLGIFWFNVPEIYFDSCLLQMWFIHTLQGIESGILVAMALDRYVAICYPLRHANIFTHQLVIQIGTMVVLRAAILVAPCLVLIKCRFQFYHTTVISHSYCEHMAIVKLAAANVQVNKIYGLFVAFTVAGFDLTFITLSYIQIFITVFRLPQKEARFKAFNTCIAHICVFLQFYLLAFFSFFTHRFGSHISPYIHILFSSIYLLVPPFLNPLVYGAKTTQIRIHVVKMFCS

C=CCOC(=O)Cc1ccccc1
active: OR51L1 (Homo sapiens)
not listed: OR51F1 (Homo sapiens) | OR51H1 (Homo sapiens) | OR51T1 (Homo sapiens) | OR52A4P (Homo sapiens)
inactive: all other assays above

C=CCc1ccccc1
inactive: OR51L1 (Homo sapiens)

Cc1c([N+](=O)[O-])c(C)c([N+](=O)[O-])c(C(C)(C)C)c1[N+](=O)[O-]
inactive: all assays above

CCC1CCC(=O)O1 (centres undefined)
inactive: OR51L1 (Homo sapiens)

O=c1cc(O)c2ccccc2o1
inactive: OR51L1 (Homo sapiens)
